CHOP UPR activ: apoptotic UPR (CHOP) activation. 330,000 compounds, 0.34% hits. CHO-CHOP luciferase reporter, luminescence; percent of tunicamycin response over DMSO baseline. activation, % at 10 µM;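 active = at 10 µM dose, activation of 40% or more, normalized to positive control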;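 also: 100% = tunicamycin at 10 µg/mL and 0% = DMSO alone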
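measured by = luciferase luminescence | assay system = CHO-CHOP cells, stable luciferase reporter of PERK-eIF2a-CHOP signalling | amount = 500 reporter cells seeded per well | timing = 6 h compound exposure at 37 °C after overnight seeding | controls = positive tunicamycin 10 µg/mL, negative DMSO alone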
ABHD5-PLIN5 inh: ABHD5-PLIN5 protein interaction inhibition. Split G. princeps luciferase complementation, luminescence, 4 h. inhibition, % at 4 µM. 360,000 compounds, 0.78% hits. AID 602281;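 active = inhibition above the mean inhibition across every tested compound plus 3 SD, cut at about 22% in these data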;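 also: 0% = DMSO only wells and the 100% control is not disclosed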
Mdm2-MdmX inh: human Mdm2/MdmX binding inhibition. O15151+Q00987. SaOS-2 split-luciferase Mdm2/MdmX complementation, luminescence. inhibition, % at 8 µM. 330,000 compounds, 3% hits;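 active = inhibition of at least 50% at 8 µM in the primary screen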
Exocytosis inh: lytic granule exocytosis inhibition | TALL-104 LAMP-1 surface exposure, flow cytometry; cells stimulated with thapsigargin and PMA | inhibition, % at 10 µM | 360,000 compounds, 0.66% hits;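 active = inhibition above about 55%, limit read from the data; inconclusive = no clear call, values can overlap the other calls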
XBP1 UPR activ: adaptive UPR (XBP1) activation; CHO-XBP1 luciferase reporter, IRE1-XBP1 UPR activation, luminescence; percent of tunicamycin response, DMSO as zero; activation, % at 20 µM; 330,000 compounds, 0.33% hits;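 active = versus positive control, 20 µM dose yields 30% or more activation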;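 also: 100% = tunicamycin at 10 µg/mL and 0% = DMSO only wells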
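Assay system: IRE1-XBP1 luciferase reporter CHO line. Input: 1000 cells/well. Buffer or medium: F12 with 10% serum. Doses: 20 µM, 1% DMSO. Times: overnight seeding at 37 °C, 6 h compound treatment at 37 °C. Technique: Steady-Glo luciferase glow luminescence, 10 min after reagent addition.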
CHOP UPR conf: apoptotic UPR (CHOP) activation, confirmed. CHO-CHOP cells, CHOP-luciferase reporter luminescence; percent of tunicamycin response, DMSO as zero. AID 463112. 1,000 compounds, 64% hits. activation, % at 10 µM. shares compounds with CHOP UPR activ; in the data active = activation above about 33%;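 also: 0% = DMSO wells and 100% = tunicamycin 10 µg/mL wells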
XBP1 UPR conf: adaptive UPR (XBP1) activation, confirmed; shares compounds with XBP1 UPR activ; CHO-XBP1 IRE1-XBP1 luciferase reporter, luminescence; activation, % at 20 µM; 1,000 compounds, 63% hits; AID 485299;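 active = reporter signal at least 30% of the positive control's activation in two or more of four replicate wells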;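 also: plate controls were DMSO negative control for no effect and tunicamycin 10 µg/mL positive control for full effect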
Mdm2 MdmX conf: human Mdm2/MdmX binding inhibition, confirmed | shares compounds with Mdm2-MdmX inh | luminescent assay | inhibition, % at 8 µM | 10,000 compounds, 55% hits | AID 489028; in the data active = inhibition above about 40%
Full FLuc ctr: inhibits full-length luciferase, flagging false Mdm2/MdmX hits; SaOS-2 full-length luciferase counterscreen, luminescence; 6,200 compounds, 77% hits; inhibition, % at 8 µM; shares compounds with Mdm2-MdmX inh; AID 504607;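 active = mean inhibition at 8 µM reaching about 37%, which flags the compound as non-specific, limit read from the data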;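 also: p53-null SaOS-2 cells with luciferase driven by a doxycycline-inducible promoter; compound on cells about two nights before reading with doxycycline added after day one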
* marks the source's active call; other numbers are inactive results; ? = inconclusive; · = no result shown. Only some compounds are listed: those with a hit (about 4% of all), similar ones and a draw of the others.

SMILES | CHOP UPR activ | ABHD5-PLIN5 inh | Mdm2-MdmX inh | Exocytosis inh | XBP1 UPR activ | CHOP UPR conf | Mdm2 MdmX conf | Full FLuc ctr | others
C=CCn1c(O)c(N=NC(=S)Nc2ccccc2F)c2cc(S(=O)(=O)N3CCOCC3)ccc21 | 88* | -4 | 64* | 2 | -1 | 121* | 44* | 50*
CC(C)Cn1c(CNC(=O)c2ccccc2)nc2ccccc21 | 0 | -1 | -5 | -3 | -1 | · | · | ·
Cc1cc(-n2c(SCC(=O)Nc3ccc(Br)cc3)nc3n[nH]c(C)c3c2=N)ccc1Cl | 5 | -4 | 86* | 1 | 36* | · | 43* | 64* | XBP1 UPR conf=20
CCc1nnc(NC(=O)CSc2nc(-c3ccccc3)cc(-c3ccc(OC)cc3)c2C#N)s1 | 93* | -1 | 88* | -2 | 58* | 105* | 9 | · | XBP1 UPR conf=26
C=C1C(=O)C=C[C@]2(C)C[C@@H]3OC(=O)[C@](C)(O)[C@H]3C[C@@H]12 | 59* | 19 | 73* | -4 | 3 | 56* | 47* | 25
Cc1cccc(NS(=O)(=O)c2cc(C(=O)OCC(=O)Nc3cc(C)on3)ccc2C)c1 | -1 | 2 | 9 | -2 | -1 | · | · | ·
c1ccc(CNc2ncnc3ccccc23)cc1 | -3 | -3 | 37 | -2 | 0 | · | · | ·
CCC(Sc1nc(C)cc(=O)[nH]1)C(=O)Nc1sc2c(c1C#N)CCCC2 (centres undefined) | 1 | 2 | -24 | 0 | 0 | · | · | ·
CC(=O)N(\C=C/C=C/C=C1\Sc2ccccc2C1=O)c1ccccc1 | 64* | 14 | 81* | 0 | 9 | 35* | 15 | ·
CCOC(=O)N1CCC(N2C(=O)c3ccccc3C2=O)CC1 | 0 | 3 | -8 | -3 | -2 | · | · | ·
Cc1nc(C)c(C(=O)Nc2nc3c(C)cccc3s2)o1 | 0 | 0 | 14 | 2 | -1 | · | · | ·
COc1ccc(C2c3c(ncn(CCCO)c3=N)Oc3ccc4ccccc4c32)cc1OC (centres undefined) | 1 | 4 | 44 | 8 | 0 | · | · | ·
Cn1ncc(N=Cc2c(O)ccc3ccccc23)c1C(=O)Nc1cccc(Cl)c1 | 17 | -3 | 61* | 1 | 99* | · | 0 | · | XBP1 UPR conf=80*
Cc1ccc(Cc2cnc(NC(=O)/C(C#N)=C/c3ccc(-c4ccc([N+](=O)[O-])cc4)o3)s2)cc1 | 123* | 0 | 58* | -2 | 136* | 78* | 5 | · | XBP1 UPR conf=166*
CS(=O)(=O)c1nc(-c2ccc(Br)cc2)cc(-c2ccccc2)c1C#N | 279* | 0 | 100* | 33 | 11 | 130* | 76* | 52*
Oc1cc(-c2ccncc2)cc2cccnc12 | 70* | 8 | 91* | 14 | 34* | 66* | 66* | 52* | XBP1 UPR conf=16
Cc1cc(C)cc(NC(=O)/C(C#N)=C/c2cn(CC(=O)NCc3ccco3)c3ccccc23)c1 | 276* | -5 | 95* | -4 | 152* | 44* | 28 | · | XBP1 UPR conf=295*
CCCCc1ccc(-c2csc(/C(C#N)=C\c3ccc(C)o3)n2)cc1 | 0 | 11 | -21 | -6 | -2 | · | · | ·
COc1ccc(Nc2ccc3c(c2)=NC2(CCCCC2)[N+]=3[O-])cc1 | 45* | -7 | 100* | 14 | 13 | 21 | 59* | 39*
Cc1ccc(NC(=O)CCN2C(=O)CSC2=O)cc1 | 1 | -6 | 8 | 6 | -7 | · | · | ·
Cc1cc(C)c2nc(N(CCCN(C)C)C(=O)C3=COCCO3)sc2c1 | 3 | 20 | 42 | 7 | 5 | · | · | ·
CCCCC(=O)Nc1ccc(C(=O)Nc2ccc3c(c2)OCO3)cc1 | -1 | -1 | 17 | 4 | -4 | · | · | ·
FC(F)(F)c1nnc(-c2ccccc2)nc1Sc1ccc(Cl)cc1 | 84* | -3 | 86* | 52 | -6 | -1 | 34 | 16
CCN(CC(=O)Nc1ccc(NC(C)=O)cc1)C(=O)Cc1coc2cc(C)c(C)cc12 | 3 | -5 | 17 | 2 | 1 | · | · | ·
COc1cccc2sc(N3CCN(c4nc5ccccc5s4)CC3)nc12 | 88* | 3 | 62* | 2 | 94* | 42* | 61* | 81* | XBP1 UPR conf=86*
SMILES | CHOP UPR activ | ABHD5-PLIN5 inh | Mdm2-MdmX inh | Exocytosis inh | XBP1 UPR activ | CHOP UPR conf | Mdm2 MdmX conf | Full FLuc ctr | others
Oc1c(CN2CCCCC2)cc(Br)c2cccnc12 | 88* | 6 | 77* | -8 | 26 | 125* | 75* | 36*
CC(C)(C)c1ccc(Oc2ccc(NC(=O)c3ccco3)cn2)cc1 | 43* | 9 | 56* | 6 | 11 | -2 | 39 | 69*
O=c1[nH]cc(O)c(=O)[nH]1 | -1 | 0 | 5 | 0 | -1 | · | · | ·
COc1ccc(-n2ncc(Cl)c(Cl)c2=O)cc1 | 50* | 4 | 100* | -2 | -7 | 23 | 99* | 52*
COC(=O)[C@@H]1[C@@H](C#N)C2(c3ccccc3-c3ccccc32)N(c2ccc(Cl)cc2)N1C#N | 92* | 8 | 60* | 9 | 4 | 55* | 50* | 33
CCCCCCCCCCn1c2c(c(=N)c3c1CCC3)CCC2 | 77* | 23* | 98* | 49 | 47* | 70* | 95* | 6 | XBP1 UPR conf=44*
O=C(CCCN1C(=O)S/C(=C\C=C\c2ccccc2)C1=O)Nc1ccc(O)cc1 | 64* | 5 | 53* | 4 | 11 | 2 | -1 | ·
Oc1c(Cl)cc(CN2CCOCC2)c2cccnc12 | 134* | 6 | 78* | 22 | 20 | 128* | 84* | 42*
O=C(O)c1cc2c(N3CCC(Cc4ccccc4)CC3)ncnc2s1 | 0 | -2 | 17 | 4 | 0 | · | · | ·
CC(=O)c1c(C)[nH]c(C(=O)N2CCN(c3ccc(F)cc3)CC2)c1C | 0 | -6 | 26 | -1 | -2 | · | · | ·
CN1CCN(c2ccc(Cl)cc2NC(=O)c2cccc(S(=O)(=O)N(C)C)c2)CC1 | -2 | 4 | 11 | -6 | 1 | · | · | ·
CCc1ccccc1NC(=S)N1CCC(C(=O)c2ccc(F)cc2)CC1 | -1 | -13 | 10 | 9 | -2 | · | · | ·
CCC[C@@H](CN1CCC[C@H]1CN1C(N)=NC[C@H]1CC(C)C)N1C[C@@H]([C@H](C)CC)N(CCc2ccc(Cl)c(Cl)c2)C1=N | 0 | 20 | 11 | 4 | -2 | · | · | ·
CCOC(=O)C1C(=O)NC(SC)=C(C#N)C1c1ccccc1F (centres undefined) | 1 | -2 | 19 | 0 | -2 | · | · | ·
C/C(=N\NC(=O)C(C)Oc1ccc([N+](=O)[O-])cc1)c1ccccn1 (centres undefined) | 67* | 3 | 54* | -1 | 7 | 42* | 32 | ·

Screening results deposited in PubChem BioAssay by several laboratories.
